M5 PAM: positive allosteric modulators of human muscarinic M5 receptor | activation, % at 3 µM | CHO-K1 hM5, Fluo-8 calcium, ACh EC20 PAM; 0% = ACh EC20, 100% = ACh EC100 | 360,000 compounds, 0.3% hits | AID 624038;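 active = activation above the run cutoff, the mean activation of all test compounds plus 3 SD, cut at about 18% in these data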
Target sequence (P08912 whole entry, looked up): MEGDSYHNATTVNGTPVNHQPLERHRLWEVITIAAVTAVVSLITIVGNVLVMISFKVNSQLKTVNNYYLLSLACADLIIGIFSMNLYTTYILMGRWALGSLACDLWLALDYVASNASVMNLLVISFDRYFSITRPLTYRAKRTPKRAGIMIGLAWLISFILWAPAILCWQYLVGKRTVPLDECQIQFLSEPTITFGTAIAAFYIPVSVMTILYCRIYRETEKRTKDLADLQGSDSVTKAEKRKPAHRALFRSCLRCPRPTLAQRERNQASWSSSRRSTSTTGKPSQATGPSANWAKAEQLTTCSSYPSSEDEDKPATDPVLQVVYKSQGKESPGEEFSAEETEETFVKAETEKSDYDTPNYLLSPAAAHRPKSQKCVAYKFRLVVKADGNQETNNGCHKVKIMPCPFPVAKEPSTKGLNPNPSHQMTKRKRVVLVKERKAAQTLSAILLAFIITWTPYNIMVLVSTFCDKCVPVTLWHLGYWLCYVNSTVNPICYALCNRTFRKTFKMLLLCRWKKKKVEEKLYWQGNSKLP
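System: CHO-K1 hM5 cells. Reagent: acetylcholine, EC20 level. Compound dosing: single dose, 3 µM nominal final test concentration. Timing: Post-acetylcholine fluorescence recording 140 s. Detection: Fluo-8 calcium fluorescence. Read-out: % activation, ACh-normalized. Benchmarks: ACh EC20 and EC100 wells. Repeats: singlicate, one well per test compound.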
CHO-K1 Ca PAM: nonselective activator or artifact in parental CHO-K1 calcium assay; ATP EC20, Fluo-8 calcium fluorescence; 0% at ATP EC20, 100% at ATP max; activation, % at 3 µM; 360,000 compounds, 0.02% hits;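 active = activation above the run cutoff, the mean activation of all test compounds plus 3 SD, cut at about 40% in these data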;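 also: peak over basal fluorescence ratio in a 140 s read after ATP addition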
CHRM5 antagonist: antagonists of human muscarinic M5 receptor (CHRM5); CHO-hM5 cells, Fluo-8 calcium fluorescence, ACh EC80; 360,000 compounds, 0.59% hits; AID 624040; P08912; inhibition, % at 3 µM;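 active = inhibition above a per-plate cutoff, the mean of that plate's test compounds plus 3 SD, cut at about 27% in these data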;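 also: 0% = acetylcholine EC80 with DMSO and 100% = DMSO without agonist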
M1 ag parental: nonselective activator or artifact in parental CHO-K1 cells; Fluo-8 calcium fluorescence; scaled to maximal ATP response, vehicle zero; activation, % at 3 µM; 360,000 compounds, 0.48% hits; AID 602248; in the data active = activation above about 15%;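 also: untransfected CHO-K1 host cells lacking M1 receptor as counterscreen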
M5 ag: CHRM5 agonism in calcium assay; activation, % at 3 µM; 360,000 compounds, 0.19% hits; AID 624037; CHO-K1 hM5 cells, Fluo-8 calcium fluorescence; 0% DMSO wells, 100% maximal acetylcholine response;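 active = activation above the run's mean over test compounds plus 3 SD, cut at about 23% in these data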;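 also: signal is peak over basal fluorescence ratio across the kinetic read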
CHO-K1 Ca antag: nonselective inhibitor or artifact in parental CHO-K1 cells; ATP-induced calcium, Fluo-8 fluorescence; inhibition, % at 3 µM; 360,000 compounds, 0.6% hits; AID 602250;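 active = inhibition above a per-plate cutoff, the plate's mean sample inhibition plus 3 SD, cut at about 24% in these data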;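 also: 0% = DMSO plus EC80 ATP and 100% = DMSO alone without ATP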
An asterisk follows results filed as active. Compounds with a hit are over-represented: about 1.7% of the library has one in this group of screens.

Screening CC(C)c1cc(=O)[nH]c(SCC(=O)NC2CCCC2)n1 returned M5 PAM 5, CHO-K1 Ca PAM -4, CHRM5 antagonist 2, M1 ag parental 0, M5 ag -1 and CHO-K1 Ca antag 1.
COc1ccccc1NC(=O)Cn1c2ccc(F)cc2c2nc3n(c(=O)c21)CCS3 was read as M5 PAM 4, CHO-K1 Ca PAM 17, CHRM5 antagonist 0, M1 ag parental 3, M5 ag -1 and CHO-K1 Ca antag -8.
`Cc1ccccc1NC(=O)Nc1ccc(C(F)(F)F)cc1` gave M5 PAM -19, CHO-K1 Ca PAM -9, CHRM5 antagonist 19, M1 ag parental 11, M5 ag 3 and CHO-K1 Ca antag 24*.
For CN(C)CC/C=C1/c2ccccc2Sc2ccc(Cl)cc21 the results were M5 PAM -18, CHO-K1 Ca PAM 8, CHRM5 antagonist 99*, M1 ag parental 1, M5 ag 1 and CHO-K1 Ca antag -3.
Cc1cccc2cc(CN(CCN(C)C)C(=S)Nc3ccccc3)c(=O)[nH]c12 was read as M5 PAM 24*, CHO-K1 Ca PAM 25, CHRM5 antagonist -8, M1 ag parental 1, M5 ag 11 and CHO-K1 Ca antag -8.
CCN1CCCC(OC(=O)c2cc(-c3ccc(C)cc3)nc3ccccc23)C1 (stereo unspecified) was read as M5 PAM 4, CHO-K1 Ca PAM 30, CHRM5 antagonist -4, M1 ag parental 1, M5 ag -5 and CHO-K1 Ca antag -6.
`CC(NC(=O)COC(=O)Cc1ccsc1)c1ccccc1` (stereo unspecified) gave M5 PAM -2, CHO-K1 Ca PAM 16, CHRM5 antagonist 4, M1 ag parental 18*, M5 ag 0 and CHO-K1 Ca antag 2.
Screening COc1ccc(NC(=O)c2ccc(COc3ccccc3)o2)c(OC)c1 returned M5 PAM 0, CHO-K1 Ca PAM 42*, CHRM5 antagonist 0, M1 ag parental 2, M5 ag -4 and CHO-K1 Ca antag -14.
Screening COc1ccccc1C1CCN(Cc2ccc(C)cc2)CC1 returned M5 PAM -5, CHO-K1 Ca PAM 18, CHRM5 antagonist 1, M1 ag parental 18*, M5 ag -9 and CHO-K1 Ca antag -4.
`Cc1ccccc1C(=O)NC1CCN(CC(=O)Nc2ccccc2)CC1` gave M5 PAM 3, CHO-K1 Ca PAM -13, CHRM5 antagonist 2, M1 ag parental 0, M5 ag 3 and CHO-K1 Ca antag 1.
`O=C(CNCc1ccc(Cl)cc1)Nc1ccc2c(c1)OCCO2` gave M5 PAM 1, CHO-K1 Ca PAM 21, CHRM5 antagonist 8, M1 ag parental 22*, M5 ag 0 and CHO-K1 Ca antag -10.
Screening O=C1COc2ccc(C(=O)CSc3nnc(Cc4ccccc4)o3)cc2N1 returned M5 PAM 4, CHO-K1 Ca PAM 8, CHRM5 antagonist 3, M1 ag parental 2, M5 ag 5 and CHO-K1 Ca antag -3.
For O=C1NC(=S)N/C1=C/c1cccc2ccccc12 the results were M5 PAM -7, CHO-K1 Ca PAM -10, CHRM5 antagonist 14, M1 ag parental -1, M5 ag -4 and CHO-K1 Ca antag -5.
`Cc1ccc(C(=O)NNc2ncnc3c2cnn3C)cc1` gave M5 PAM 19*, CHO-K1 Ca PAM 13, CHRM5 antagonist -5, M1 ag parental 2, M5 ag 2 and CHO-K1 Ca antag 1.
`O=C(c1cccc(N2C(=O)C3C4C=CC(C4)C3C2=O)c1)N1CCN(c2ccccc2)CC1` (stereo unspecified) gave M5 PAM -3, CHO-K1 Ca PAM 11, CHRM5 antagonist 10, M1 ag parental 3, M5 ag 4 and CHO-K1 Ca antag -9.
O=C(Nc1ccc(Cl)c(C(F)(F)F)c1)[C@@H]1CC=C[C@@H]2CCN(C3CC3)C(=O)[C@@H]21 was read as M5 PAM -3, CHO-K1 Ca PAM 47*, CHRM5 antagonist 11, M1 ag parental 0, M5 ag -4 and CHO-K1 Ca antag -3.
`COc1cccc(N2CCN(C(=S)NCc3ccco3)CC2)c1` gave M5 PAM -8, CHO-K1 Ca PAM -3, CHRM5 antagonist 10, M1 ag parental 0, M5 ag 0 and CHO-K1 Ca antag 26*.
`CN(C)CCNc1nc(-c2ccccc2CO)c2sccc2n1` gave M5 PAM -20, CHO-K1 Ca PAM -1, CHRM5 antagonist 37*, M1 ag parental 0, M5 ag -4 and CHO-K1 Ca antag 3.
`N#CCCN(C(=O)Cn1nc(C(=O)O)c2ccccc2c1=O)c1ccccc1` gave M5 PAM -5, CHO-K1 Ca PAM -14, CHRM5 antagonist 14, M1 ag parental 2, M5 ag -3 and CHO-K1 Ca antag -23.
`O=C1C=C(c2cccc3c2oc2ccccc23)C[C@@H](c2ccc(F)cc2)C1` gave M5 PAM 11, CHO-K1 Ca PAM -11, CHRM5 antagonist -10, M1 ag parental -1, M5 ag 6 and CHO-K1 Ca antag 5.
For O=C(COC(=O)/C=C/c1ccc(Cl)cc1Cl)NCCC1=CCCCC1 the results were M5 PAM 27*, CHO-K1 Ca PAM -11, CHRM5 antagonist 24, M1 ag parental 0, M5 ag 6 and CHO-K1 Ca antag 9.
For CCOC(=O)CNC(=O)CCCCCC(=O)NCC(=O)OCC the results were M5 PAM 1, CHO-K1 Ca PAM 5, CHRM5 antagonist 6, M1 ag parental 0, M5 ag -5 and CHO-K1 Ca antag -1.
For N#CCC(=O)Nc1ccc(C(=O)NCC2(N3CCOCC3)CCCCC2)cc1 the results were M5 PAM -1, CHO-K1 Ca PAM 12, CHRM5 antagonist 8, M1 ag parental 0, M5 ag -3 and CHO-K1 Ca antag -16.
`COc1ccc(-c2nc3c4ccccc4ccn3c2Cc2ccc(C)cc2)cc1OC` gave M5 PAM -3, CHO-K1 Ca PAM -9, CHRM5 antagonist 8, M1 ag parental 0, M5 ag -5 and CHO-K1 Ca antag -6.
For Cc1cc(C(c2ccc(O)cc2)c2cc(C)c(O)cc2C)c(C)cc1O the results were M5 PAM -1, CHO-K1 Ca PAM 31, CHRM5 antagonist 7, M1 ag parental 11, M5 ag 37* and CHO-K1 Ca antag 4.
CCC(C)C(NS(=O)(=O)c1ccc(C)cc1)C(=O)Oc1ccc2c3c(c(=O)oc2c1)CCC3 (stereo unspecified) was read as M5 PAM -23, CHO-K1 Ca PAM 49*, CHRM5 antagonist 9, M1 ag parental 4, M5 ag -4 and CHO-K1 Ca antag -27.
For CCCNc1c(NS(=O)(=O)c2ccc(Cl)s2)c(=O)oc2ccccc12 the results were M5 PAM -8, CHO-K1 Ca PAM -12, CHRM5 antagonist 22, M1 ag parental 0, M5 ag -6 and CHO-K1 Ca antag 29*.

Screening results from PubChem.
